Experimental findings from ChEMBL document CHEMBL2169774, “Stabilization and structural alteration of the G-quadruplex DNA made from the human telomeric repeat mediated by Tröger's base based novel benzimidazole derivatives” (J Med Chem, 2012) are described below.

For series [1], the system named is Nucleic Acid. The experiment in a line: Ratio of Kapp for human d[G3(T2AG3)3] G-quadruplex DNA to Kapp for calf thymus duplex DNA. In kind it is nucleic-acid assay. The method in brief: (§1)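 UV–vis absorption titration of ligand with preformed Hum21 G4DNA, or with calf thymus duplex DNA. Hypochromicity data were converted to Scatchard plots, and the apparent association constant was obtained by linear fitting.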

In series [2] the test system is NIH3T3. The experiment in a line: Cytotoxicity in mouse NIH/3T3 cells at 4 uM up to 15 days […]. It counts as cell-based. To be noted: nih3t3, 360 h. The method in brief:
(§2)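 Long-term proliferation: HeLa, A549 or NIH3T3 cells were seeded at 5.0 × 10⁴/well. They were exposed to 4 μM ligand, or 0.1% DMSO as vehicle, every 5 days. Cells were counted and reseeded at half the population over 15 days, and population versus time was plotted.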

Series [3] concerns A549. Description: Cytotoxicity in human A549 cells at 4 uM up to 15 days […]. It counts as functional. The method in brief:
as §2

The test system of series [4] is Nucleic Acid. The experiment in a line: Binding affinity to human d[G3(T2AG3)3] G-quadruplex DNA in 100 mM KCl buffer by CD spectroscopy. It counts as nucleic-acid assay. Summed up:
(§3)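 CD spectral titration of preformed Hum21 G4DNA (4 μM) in 10 mM Tris-HCl, 100 mM KCl, 0.1 mM EDTA, pH 7.4. Ligand was added at 0–160 μM in 20 μM increments. The induced CD band was followed.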

The subject of series [5] is Nucleic Acid. Description: Binding affinity to human d[G3(T2AG3)3] G-quadruplex DNA assessed as change in melting temperature at 20 uM in KCl buffer using compound which is heated to 90 degC for 5 mins followed by slow cooling. In kind it is nucleic-acid assay. The method in brief: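 Hum21 (2 μM) was folded in KCl buffer (10 mM Tris-HCl, 100 mM KCl, 0.1 mM EDTA) with ligand present at r = 10, by heating to 90 °C for 5 min and cooling slowly. CD melting was read at 266 nm. ΔTm is taken against free G4DNA, mean of two experiments.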

For series [6], the system named is Nucleic Acid. The experiment in a line: Binding affinity to human d[G3(T2AG3)3] G-quadruplex DNA assessed as change in structure in CD spectral profile in LiCl buffer by CD spectroscopy. In kind it is nucleic-acid assay. Summed up:
(§4)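 Hum21 G4DNA (4 μM strand) was preformed in 10 mM Tris-HCl with 100 mM LiCl and 0.1 mM EDTA, pH 7.4. It was then titrated with ligand and CD spectra were recorded.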

In another series the test system is HEK-293T. The experiment in a line: Cytotoxicity in transformed HEK293T cells incubated for 6 to 48 hrs by MTT assay. To be noted: Homo sapiens. It counts as functional, cell-based. Summed up:
(§5)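 HEK293 and HEK293T cells were seeded at 8.0 × 10³/well and run as in the short-term MTT protocol: treatment in 0.2% FBS, then medium change and 595 nm formazan read-out. Figure data reflect 48 h exposure, six replicates per point.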
(Tetrazolium dyes change colour on reduction, which living cells bring about.)

Another series has as its system HEK293. The experiment in a line: Cytotoxicity in HEK293 cells incubated for 6 to 48 hrs by MTT assay. It counts as cell-based. To be noted: human. The method in brief:
as §5

For series [7], the system named is HeLa. The experiment in a line: Cytotoxicity in human HeLa cells at 4 uM up to 15 days by […]. It counts as functional. Summed up: as §2
Series [8] has as its system NIH3T3. Description: Cytotoxicity in mouse NIH/3T3 cells incubated for 6 to 48 hrs by MTT assay. In kind it is cell-based. Summed up:
(§6)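 HeLa, A549 or NIH3T3 cells (15.0 × 10³/well) were grown 24 h to 70% confluency. Ligand was applied at various concentrations in 0.2% FBS for 6 or 48 h at 37 °C. Medium was then replaced with DMEM/10% FBS and growth continued 42 h. MTT was added for 4 h and formazan dissolved in DMSO. Absorbance read at 595 nm, in triplicate, viability normalized to untreated cells.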

In series [9] the test system is A549. The experiment in a line: Cytotoxicity in human A549 cells incubated for 6 to 48 hrs by MTT assay. It counts as functional, cell-based. The method in brief:
as §6

Series [10] concerns HeLa. Description: Cytotoxicity in human HeLa cells incubated for 6 to 48 hrs by MTT assay. In kind it is functional, cell-based. Summed up: as §6
Series [11] concerns the target Telomerase reverse transcriptase (Homo sapiens, UniProt O14746). Description: Inhibition of telomerase extracted from human A549 cells by TRAP-LIG assay. In kind it is cell-free. Summed up: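 Three-step TRAP-LIG assay with A549 protein extract (500 ng/sample) and TS primer in TRAP buffer (pH 8.3, 68 mM KCl), ligand at 5–60 μM. Elongation ran at 30 °C for 10 min. Ligand was then removed on a spin column. PCR with ACX primer ran 30 cycles. Products were resolved on 10% PAGE and read by phosphorimager. IC50 is the mean of three experiments.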

The test system of series [12] is Nucleic Acid. Description: Induction of topology changes in human d[G3(T2AG3)3] G-quadruplex DNA in 100 uM KCl buffer by EMSA method. It counts as nucleic-acid assay. As to conditions: in the assay text read “100 mM KCl” for “100 uM KCl”. Summed up: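 5′-32P-labelled Hum21 G4DNA (5 μM) was used under two conditions. In one, it was preformed in 100 mM KCl and then given ligand (25 μM). In the other, it was folded with ligand (15–60 μM) by heating at 90 °C for 5 min and slow cooling in 100 mM KCl. Samples were run on native polyacrylamide gel with a dT20 mobility marker.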

In series [13] the test system is Nucleic Acid. Description: Binding affinity to human d[G3(T2AG3)3] G-quadruplex DNA by UV-vis titration based assay. It counts as nucleic-acid assay. Summed up: as §1
Series [14] has as its system Nucleic Acid. Description: Binding affinity to human d[G3(T2AG3)3] G-quadruplex DNA assessed as change in melting temperature at 20 uM in KCl buffer. In kind it is nucleic-acid assay. The method in brief:
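CD melting of preformed Hum21 G4DNA (2 μM) in 10 mM Tris-HCl, 100 mM KCl, 0.1 mM EDTA, read at 292 nm. Ligand added at r = 10. ΔTm is bound minus free Tm, average of two runs.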

For series [15], the system named is Nucleic Acid. The experiment in a line: Binding affinity to human d[G3(T2AG3)3] G-quadruplex DNA assessed as change in melting temperature at 20 uM in NaCl buffer. In kind it is nucleic-acid assay. The method in brief: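 CD melting at 295 nm of Hum21 G4DNA (2 μM strand) preformed in 10 mM Tris-HCl, 100 mM NaCl, 0.1 mM EDTA. Ligand at r = 10. ΔTm is complexed minus free Tm, mean of two experiments.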

Series [16] relates to Nucleic Acid. The experiment in a line: Binding affinity to human d[G3(T2AG3)3] G-quadruplex DNA assessed as change in melting temperature at 10 uM in LiCl-Na buffer. In kind it is nucleic-acid assay. The method in brief:
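CD melting of Hum21 G4DNA (4 μM strand) preformed by heating at 90 °C for 5 min then slow cooling over 24 h in 100 mM LiCl, 10 mM sodium cacodylate, 0.1 mM EDTA, pH 7.4. Ligand added at [ligand]/[DNA] r = 5. Melting followed at 295 nm. ΔTm is ligand-bound minus free Tm, average of two runs.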

In series [17] the test system is Nucleic Acid. The experiment in a line: Binding affinity to human d[G3(T2AG3)3] G-quadruplex DNA assessed formation of G-quadruplex parallel strands in 100 mM KCl buffer by CD spectroscopy. In kind it is nucleic-acid assay. Summed up: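 Hum21 (4 μM strand) was heated at 90 °C for 5 min together with ligand (40 μM), then cooled slowly in 100 mM KCl buffer (10 mM Tris-HCl, 0.1 mM EDTA, pH 7.4). CD spectra were recorded to assign parallel or antiparallel topology.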

Series [18] relates to Nucleic Acid. Description: Binding affinity to human d[G3(T2AG3)3] G-quadruplex DNA assessed as change in structure in CD spectral profile in 100 mM KCl buffer by CD spectroscopy. It counts as nucleic-acid assay. Summed up:
as §3

The subject of series [19] is Nucleic Acid. Description: Binding affinity to human d[G3(T2AG3)3] G-quadruplex DNA in LiCl buffer by CD spectroscopy. It counts as nucleic-acid assay. Summed up:
as §4

Series [20] relates to Nucleic Acid. The experiment in a line: Binding affinity to human d[G3(T2AG3)3] G-quadruplex DNA in LiCl+ Na+ buffer by CD spectroscopy. In kind it is nucleic-acid assay. Summed up:
(§7)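 CD titration of preformed Hum21 G4DNA (4 μM) in 100 mM LiCl, 10 mM sodium cacodylate, 0.1 mM EDTA, pH 7.4. Ligand was added stepwise from 0 to 160 μM in 20 μM steps. Peaks at 250 and 295 nm and the induced CD band were monitored.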

Series [21] deals with Nucleic Acid. Description: Binding affinity to human d[G3(T2AG3)3] G-quadruplex DNA assessed as change in structure in CD spectral profile in LiCl+ Na+ buffer by CD spectroscopy. In kind it is nucleic-acid assay. The method in brief:
as §7

Active and inactive are the calls of the source. No cut-off for these calls is given here.

Telomerase reverse transcriptase, sequence (O14746 whole entry): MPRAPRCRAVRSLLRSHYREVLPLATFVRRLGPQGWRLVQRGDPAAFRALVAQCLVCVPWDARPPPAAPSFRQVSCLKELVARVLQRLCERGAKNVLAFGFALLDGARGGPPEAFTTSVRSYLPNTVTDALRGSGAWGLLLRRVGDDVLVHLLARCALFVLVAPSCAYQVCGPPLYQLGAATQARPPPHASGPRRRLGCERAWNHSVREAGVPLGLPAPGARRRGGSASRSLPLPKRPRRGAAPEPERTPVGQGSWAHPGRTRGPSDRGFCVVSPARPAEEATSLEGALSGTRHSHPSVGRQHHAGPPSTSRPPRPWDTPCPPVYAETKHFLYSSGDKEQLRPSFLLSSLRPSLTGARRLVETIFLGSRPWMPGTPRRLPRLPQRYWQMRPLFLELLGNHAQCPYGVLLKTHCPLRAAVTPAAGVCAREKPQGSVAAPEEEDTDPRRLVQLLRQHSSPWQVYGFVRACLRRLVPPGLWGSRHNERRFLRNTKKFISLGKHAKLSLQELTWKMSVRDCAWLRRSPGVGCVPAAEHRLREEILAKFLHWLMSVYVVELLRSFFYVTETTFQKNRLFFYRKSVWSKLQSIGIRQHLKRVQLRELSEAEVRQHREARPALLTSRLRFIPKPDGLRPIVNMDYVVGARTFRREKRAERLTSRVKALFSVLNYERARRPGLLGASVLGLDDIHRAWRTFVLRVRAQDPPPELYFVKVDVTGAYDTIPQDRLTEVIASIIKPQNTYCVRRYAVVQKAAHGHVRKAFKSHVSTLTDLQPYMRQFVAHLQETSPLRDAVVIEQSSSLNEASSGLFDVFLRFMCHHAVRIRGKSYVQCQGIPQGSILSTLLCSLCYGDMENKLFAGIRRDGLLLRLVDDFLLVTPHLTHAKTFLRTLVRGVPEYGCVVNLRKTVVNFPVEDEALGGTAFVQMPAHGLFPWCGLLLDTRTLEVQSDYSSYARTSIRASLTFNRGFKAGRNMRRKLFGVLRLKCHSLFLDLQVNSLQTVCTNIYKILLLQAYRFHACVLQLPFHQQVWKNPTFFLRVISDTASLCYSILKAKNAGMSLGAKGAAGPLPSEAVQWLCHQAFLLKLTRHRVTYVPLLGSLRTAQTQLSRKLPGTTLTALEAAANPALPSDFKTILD

One may read the ΔTm as the shift of the melting midpoint relative to a reference. As usually defined, the IC50 is the concentration that inhibits the measured activity by half. On to `OCCN1CCN(c2ccc3nc(-c4ccc5c(c4)CN4CN5Cc5cc(-c6nc7ccc(N8CCN(CCO)CC8)cc7[nH]6)ccc54)[nH]c3c2)CC1`, for which the Ratio in the series with Nucleic Acid [1] was determined as 100. Besides, the Activity result is reported as “Toxic” in the series on NIH3T3 [2], 100% in the series on A549 [3] (record 2), “Toxic” in the series on HEK293 and “Toxic” in the series on NIH3T3 [8]. In addition, the result in the series on A549 [3], in the series with Nucleic Acid [4], in the series with HEK-293T, with HeLa [7], with A549 [9] and in the series on HeLa [10] was Active. Also, the result in the series on Nucleic Acid [12], with Nucleic Acid [17], in the series on Nucleic Acid [19] and in the series with Nucleic Acid [20] was Active. Also, the ΔTm with Nucleic Acid [5] came to 17 °C; in the series with Nucleic Acid [14] it was 10 °C; in the series with Nucleic Acid [15], 11 °C; with Nucleic Acid [16], 9.5 °C. In addition, the outcome in the series on Nucleic Acid [6], with Nucleic Acid [18] and in the series on Nucleic Acid [21] was inactive. Moreover, half-maximal inhibition in series [11] (IC50) required 14.5 µM. The Kapp in the series on Nucleic Acid [13] was determined as 4.2 ×10⁵ /M.
`CN1CCN(c2ccc3nc(-c4ccc5c(c4)CN4CN5Cc5cc(-c6nc7ccc(N8CCN(C)CC8)cc7[nH]6)ccc54)[nH]c3c2)CC1`: the Ratio in the series with Nucleic Acid [1] turned out to be 100. Besides, the Activity result was “Toxic” in the series on NIH3T3 [2]; 100% in the series on A549 [3]; “Toxic” with HEK293; 100% in the series on HeLa [7]; “Toxic” in the series on NIH3T3 [8]. For the same compound, the outcome in the series on Nucleic Acid [4], in the series on HEK-293T, with A549 [9], in the series on HeLa [10], in the series with Nucleic Acid [17] and in the series with Nucleic Acid [19] was Active. Besides, in the series on Nucleic Acid [20], the outcome was Active. Moreover, the ΔTm in the series with Nucleic Acid [5] is 15 °C; in the series on Nucleic Acid [14], 8 °C; with Nucleic Acid [15] it was 9 °C; in the series with Nucleic Acid [16], 9.3 °C. For the same compound, the outcome with Nucleic Acid [6], in the series on Nucleic Acid [12], in the series with Nucleic Acid [18] and in the series on Nucleic Acid [21] was inactive. The same compound gave an IC50 in [11] of 34.7 µM. The Kapp in the series on Nucleic Acid [13] stood at 1.4 ×10⁵ /M.
